# Measured values reported in ChEMBL document CHEMBL1122273, “5-sulfamoylorthanilic acids, a sulfonamide series with salidiuretic activity” (J Med Chem, 1983).
# What was measured:
# [1] = species: Rattus norvegicus; test: Saluretic activity in the rat measured as concentration of chloride in urine; type: functional
# Summary of the method: (§1)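 Rats deprived of food 24 h, water ad libitum, dosed 50 mg/kg by stomach tube as suspension in 2% starch, no extra water load. Groups of three in diuresis funnels; urine over first 5 h collected. Na⁺ and K⁺ by flame photometry, Cl⁻ argentometrically; expressed as mequiv/kg.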
# [2] = species: Rattus norvegicus; test: Saluretic activity in the rat measured as concentration of K+ in urine; type: functional; summary of the method: as §1
# [3] = species: Rattus norvegicus; test: Diuretic activity in the rats, determined by a modified Lipschitz test; type: functional, Urine
# Summary of the method: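 Modified Lipschitz test: rats deprived of water 24 h, grouped in threes of similar weight in diuresis funnels. Oral dose of 50 mg/kg, suspended in 2% starch solution, by stomach tube.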
# [4] = species: Rattus norvegicus; test: Saluretic activity in the rat measured as concentration of Na+ in urine; type: functional; summary of the method: as §1
SMILES,Saluretic activity [1],Saluretic activity [2],Diuretic activity [3],Saluretic activity [4]
CN(C)S(=O)(=O)c1cc(S(=O)(=O)[O-])c(NCc2ccco2)cc1Oc1ccccc1.[K+],0.7 m equiv 5hr-1 kg-1,1.1 m equiv 5hr-1 kg-1,1.2 mL/kg,0.3 m equiv 5hr-1 kg-1
CN(c1ccccc1)c1cc(NCc2ccco2)c(S(=O)(=O)O)cc1S(N)(=O)=O.N,8.3 m equiv 5hr-1 kg-1,2.1 m equiv 5hr-1 kg-1,4.8 mL/kg,6.8 m equiv 5hr-1 kg-1
Cc1cccc(Oc2cc(NCc3ccco3)c(S(=O)(=O)[O-])cc2S(N)(=O)=O)c1.[K+],7.9 m equiv 5hr-1 kg-1,2.2 m equiv 5hr-1 kg-1,4.4 mL/kg,6.7 m equiv 5hr-1 kg-1
N.NS(=O)(=O)c1cc(S(=O)(=O)O)c(NCc2ccco2)cc1Oc1ccccc1,8.7 m equiv 5hr-1 kg-1,2.4 m equiv 5hr-1 kg-1,4.2 mL/kg,6.6 m equiv 5hr-1 kg-1
NS(=O)(=O)c1cc(S(=O)(=O)[O-])c(NCc2ccco2)cc1Nc1ccc(Cl)cc1.[Na+],0.5 m equiv 5hr-1 kg-1,0.4 m equiv 5hr-1 kg-1,0.4 mL/kg,0.4 m equiv 5hr-1 kg-1
CN(c1cc(NCc2ccco2)c(S(=O)(=O)[O-])cc1S(N)(=O)=O)C1CCCCC1.[K+],0.6 m equiv 5hr-1 kg-1,1 m equiv 5hr-1 kg-1,0.8 mL/kg,0.4 m equiv 5hr-1 kg-1
NS(=O)(=O)c1cc(S(=O)(=O)[O-])c(NCc2ccco2)cc1Oc1cccc(Cl)c1.[K+],5.1 m equiv 5hr-1 kg-1,2 m equiv 5hr-1 kg-1,2 mL/kg,3.8 m equiv 5hr-1 kg-1
NS(=O)(=O)c1cc(S(=O)(=O)[O-])c(NCc2ccc3c(c2)OCO3)cc1Cl.[Na+],0.3 m equiv 5hr-1 kg-1,0.3 m equiv 5hr-1 kg-1,0.4 mL/kg,0.4 m equiv 5hr-1 kg-1
NS(=O)(=O)c1cc(S(=O)(=O)[O-])c(NCc2ccco2)cc1Oc1ccccc1.[K+],7.1 m equiv 5hr-1 kg-1,1.5 m equiv 5hr-1 kg-1,1.8 mL/kg,5 m equiv 5hr-1 kg-1
CCOCCNc1cc(Cl)c(S(N)(=O)=O)cc1S(=O)(=O)[O-].[Na+],0.2 m equiv 5hr-1 kg-1,0.2 m equiv 5hr-1 kg-1,0.4 mL/kg,0.2 m equiv 5hr-1 kg-1
CCCCCCS(=O)(=O)c1cc(NCc2ccco2)c(S(=O)(=O)[O-])cc1S(N)(=O)=O.[Na+],1.2 m equiv 5hr-1 kg-1,1.9 m equiv 5hr-1 kg-1,0.7 mL/kg,1.1 m equiv 5hr-1 kg-1
Cc1cccc(Nc2cc(NCc3ccco3)c(S(=O)(=O)[O-])cc2S(N)(=O)=O)c1.[Na+],0.9 m equiv 5hr-1 kg-1,1.5 m equiv 5hr-1 kg-1,0.8 mL/kg,0.6 m equiv 5hr-1 kg-1
NC(CO)(CO)CO.NS(=O)(=O)c1cc(S(=O)(=O)O)c(NCc2ccco2)cc1Oc1ccccc1,7.8 m equiv 5hr-1 kg-1,2.2 m equiv 5hr-1 kg-1,4.1 mL/kg,5.8 m equiv 5hr-1 kg-1
C1CCC(NC2CCCCC2)CC1.NS(=O)(=O)c1cc(S(=O)(=O)O)c(NCc2ccco2)cc1Oc1ccccc1,0.8 m equiv 5hr-1 kg-1,1 m equiv 5hr-1 kg-1,0.9 mL/kg,0.7 m equiv 5hr-1 kg-1
NS(=O)(=O)c1cc(S(=O)(=O)[O-])c(NCc2ccco2)cc1Nc1ccccc1Cl.[Na+],0.6 m equiv 5hr-1 kg-1,0.8 m equiv 5hr-1 kg-1,1.1 mL/kg,0.3 m equiv 5hr-1 kg-1
NS(=O)(=O)c1cc(S(=O)(=O)[O-])c(NCC2CCCO2)cc1Cl.[Na+] (stereo not given),0.5 m equiv 5hr-1 kg-1,0.4 m equiv 5hr-1 kg-1,0.4 mL/kg,0.4 m equiv 5hr-1 kg-1
CC(C)CS(=O)(=O)c1cc(NCc2ccco2)c(S(=O)(=O)[O-])cc1S(N)(=O)=O.[Na+],8.1 m equiv 5hr-1 kg-1,2.5 m equiv 5hr-1 kg-1,2.8 mL/kg,7.6 m equiv 5hr-1 kg-1
CN(Cc1ccco1)c1cc(Oc2ccccc2)c(S(N)(=O)=O)cc1S(=O)(=O)[O-].[K+],1.7 m equiv 5hr-1 kg-1,1.5 m equiv 5hr-1 kg-1,1.3 mL/kg,0.3 m equiv 5hr-1 kg-1

SMILES,Saluretic activity [1],Saluretic activity [2],Diuretic activity [3],Saluretic activity [4]
CCC(C)S(=O)(=O)c1cc(NCc2ccco2)c(S(=O)(=O)[O-])cc1S(N)(=O)=O.[Na+] (stereo not given),8.5 m equiv 5hr-1 kg-1,1.9 m equiv 5hr-1 kg-1,4.5 mL/kg,6.7 m equiv 5hr-1 kg-1
CNS(=O)(=O)c1cc(S(=O)(=O)[O-])c(NCc2ccco2)cc1N(C)c1ccccc1.[K+],1.8 m equiv 5hr-1 kg-1,1.4 m equiv 5hr-1 kg-1,1.3 mL/kg,1.2 m equiv 5hr-1 kg-1
CC(C)(C)S(=O)(=O)c1cc(NCc2ccco2)c(S(=O)(=O)[O-])cc1S(N)(=O)=O.[K+],4.3 m equiv 5hr-1 kg-1,1.8 m equiv 5hr-1 kg-1,2.5 mL/kg,3.3 m equiv 5hr-1 kg-1
Cc1ccc(Oc2cc(NCc3ccco3)c(S(=O)(=O)[O-])cc2S(N)(=O)=O)cc1C.[K+],3.7 m equiv 5hr-1 kg-1,1.4 m equiv 5hr-1 kg-1,1.3 mL/kg,2.2 m equiv 5hr-1 kg-1
NS(=O)(=O)c1cc(S(=O)(=O)[O-])c(Cl)cc1NCc1ccco1.[Na+],1 m equiv 5hr-1 kg-1,0.9 m equiv 5hr-1 kg-1,0.5 mL/kg,0.5 m equiv 5hr-1 kg-1
CN(c1ccc(Cl)cc1)c1cc(NCc2ccco2)c(S(=O)(=O)[O-])cc1S(N)(=O)=O.[Na+],0.7 m equiv 5hr-1 kg-1,1.1 m equiv 5hr-1 kg-1,1.2 mL/kg,0.7 m equiv 5hr-1 kg-1
NCc1ccco1.NS(=O)(=O)c1cc(S(=O)(=O)O)c(NCc2ccco2)cc1Cl,7.2 m equiv 5hr-1 kg-1,2.3 m equiv 5hr-1 kg-1,3.2 mL/kg,6.3 m equiv 5hr-1 kg-1
CN(c1ccccc1)c1cc(NCc2ccco2)c(S(=O)(=O)[O-])cc1S(=O)(=O)N(C)C.[K+],1.5 m equiv 5hr-1 kg-1,1.2 m equiv 5hr-1 kg-1,1.6 mL/kg,1 m equiv 5hr-1 kg-1
NS(=O)(=O)c1cc(S(=O)(=O)[O-])c(NCc2ccco2)cc1Oc1ccc(Cl)cc1.[K+],6.4 m equiv 5hr-1 kg-1,2 m equiv 5hr-1 kg-1,2.2 mL/kg,5.1 m equiv 5hr-1 kg-1
NS(=O)(=O)c1cc(S(=O)(=O)[O-])c(Oc2ccccc2)cc1NCc1ccco1.[K+],0.8 m equiv 5hr-1 kg-1,1 m equiv 5hr-1 kg-1,0.8 mL/kg,0.8 m equiv 5hr-1 kg-1
NS(=O)(=O)c1cc(S(=O)(=O)[O-])c(NCc2ccncc2)cc1Cl.[Na+],0.1 m equiv 5hr-1 kg-1,0.4 m equiv 5hr-1 kg-1,0.2 mL/kg,0.1 m equiv 5hr-1 kg-1
CN(c1ccccc1)c1cc(NCc2ccco2)c(S(=O)(=O)O)cc1S(N)(=O)=O.NC(N)=NC(=O)c1nc(Cl)c(N)nc1N,2.3 m equiv 5hr-1 kg-1,0.4 m equiv 5hr-1 kg-1,3.3 mL/kg,3.5 m equiv 5hr-1 kg-1
NS(=O)(=O)c1cc(S(=O)(=O)[O-])c(N(Cc2ccccc2)Cc2ccccc2)cc1Cl.[Na+],0.9 m equiv 5hr-1 kg-1,0.8 m equiv 5hr-1 kg-1,0.7 mL/kg,0.3 m equiv 5hr-1 kg-1
CN(Cc1ccco1)c1cc(Cl)c(S(N)(=O)=O)cc1S(=O)(=O)[O-].[Na+],0.8 m equiv 5hr-1 kg-1,0.5 m equiv 5hr-1 kg-1,0.8 mL/kg,0.8 m equiv 5hr-1 kg-1
Nc1cc(Oc2ccccc2)c(S(N)(=O)=O)cc1S(=O)(=O)[O-].[K+],0.7 m equiv 5hr-1 kg-1,1.3 m equiv 5hr-1 kg-1,1 mL/kg,0.5 m equiv 5hr-1 kg-1
CN(c1ccccc1)c1cc(NCc2ccco2)c(S(=O)(=O)[O-])cc1S(N)(=O)=O.[K+],7.4 m equiv 5hr-1 kg-1,1.7 m equiv 5hr-1 kg-1,3.1 mL/kg,6.3 m equiv 5hr-1 kg-1
COc1ccccc1CNc1cc(Cl)c(S(N)(=O)=O)cc1S(=O)(=O)[O-].[Na+],0.1 m equiv 5hr-1 kg-1,0.3 m equiv 5hr-1 kg-1,0.2 mL/kg,0.1 m equiv 5hr-1 kg-1
